CDK5 p35 inh: inhibitors of human CDK5/p35 kinase, primary screen, biochemical, single concentration | Cyclin-dependent kinase 5 (Homo sapiens) + Cyclin-dependent kinase 5 activator 1 (Homo … | Recombinant CDK5/p35, ADP-Glo luminescence, 60 min | inhibition, % at 10 µM | hit rate 0.01% among 330,000;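 active = highest replicate inhibition of at least 50% and at least 75% of replicates reaching 50%; inconclusive = only one of the two criteria met; inactive = both criteria failed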
dFosB act-1: activators of delta FosB homodimer, primary screen, biochemical, fluorescence polarization, TAMRA-CDK5 oligo, single point. Protein FosB (Mus musculus), P13346. purified delta FosB; percent of positive-control signal above neutral wells. activation, % at 25 µM. hit rate 0.99% among 340,000. AID 493131, 2011;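 active = mean activation above about 17%, with every replicate also reaching it, limit read from the data, passing the limit was not always enough; inconclusive = only one of the two conditions met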
Target sequence (P13346 whole entry, looked up): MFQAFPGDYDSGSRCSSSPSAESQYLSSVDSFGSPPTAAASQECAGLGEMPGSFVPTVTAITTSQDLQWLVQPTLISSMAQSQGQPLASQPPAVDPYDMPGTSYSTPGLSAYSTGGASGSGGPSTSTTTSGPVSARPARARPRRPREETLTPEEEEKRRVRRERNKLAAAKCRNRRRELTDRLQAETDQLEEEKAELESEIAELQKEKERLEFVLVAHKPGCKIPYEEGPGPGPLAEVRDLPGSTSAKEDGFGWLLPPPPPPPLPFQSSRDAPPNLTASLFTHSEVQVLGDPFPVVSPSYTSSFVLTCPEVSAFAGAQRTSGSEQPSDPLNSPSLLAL
GSIS activator: GLuc luminescence reporter in INS-1E cells, primary screen for activators of glucose-dependent secretion of insulin. AID 743287, 2014. activation, % at 16.6 µM. hit rate 0.61% among 370,000. INS-1E GLuc reporter insulin secretion, 2-3 h;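 active = lowest replicate activation of at least 40%, so every replicate reaches that level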
HIV Env fusion: inhibitors of HIV-1 Env-driven cell-cell fusion, primary screen, HeLa-JRFL effector, CEM21 target cells, luciferase; AID 651610, 2012; inhibition, % at 12.3 µM; hit rate 1.1% among 360,000;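 active = mean replicate inhibition score of at least 50 and every replicate individually at or above 50; inconclusive = only one of the two criteria met; inactive = mean below 50 and not all replicates reaching 50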
Cneo AK release: Cryptococcus neoformans cell lysis inducers, primary screen, AK release luminescence, single concentration | lysis activity, % at 15 µM | AID 651654, 2012 | C. neoformans lysis, adenylate kinase release luminescence, 4 h; normalised: neutral wells 0, clomiphene wells 100 | hit rate 0.2% among 360,000;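 active = mean lysis activity across replicates of at least 80%, whatever share of replicates individually reach that level; inactive = mean lysis activity below 80%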
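Test system: log-phase Cryptococcus neoformans yeast cells; Quantity: yeast cell density of 5 × 10^6 cells/mL; Buffer or medium: YPD; Doses: single compound concentration per well; Timing: 4 h at 37 °C static, read 1 h later; Measured by: AK luminescence; Read-out basis: lysis from increased AK signal; Control set: Clomiphene as positive control.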
PAX8 reporter: inhibitors of PAX8-driven TPO luciferase reporter, primary screen, RMG-I cells, single concentration | hit rate 1.2% among 360,000 | inhibition, % at 12.6 µM | AID 652154, 2013 | SteadyGlo, 24 h;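 active = mean replicate inhibition at least 60% with every replicate also reaching 60%; inconclusive = only one of the two criteria is met; inactive = mean below 60% and not all replicates reaching 60%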;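 also: luciferase light reporting Pax8 driven TPO promoter activity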
dFosB act-2: activators of mouse delta FosB DNA binding, confirmation, biochemical, fluorescence polarization, TAMRA-CDK5 oligo, cherry-picked samples; activation, % at 24.9 µM; purified delta FosB; normalised: neutral wells 0, positive control 100; 2,400 tested, under 10 active; shares compounds with dFosB act-1;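 active = highest replicate activation at or above 34% and every replicate reaching that threshold; inconclusive = meets only one of the two criteria; inactive = meets neither criterion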;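 also: higher polarization means more probe DNA bound by delta FosB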
Large screens that a line does not name were inactive (follow-up assays come after a bar, where shown). Only some compounds are listed: those with a hit (about 2.9% of all), similar ones and a draw of the others.

CN(C)C(=O)c1cccc(-c2ccccc2[C@H]2[C@@H](C#N)N(C(=O)C3CC3)[C@H]2CO)c1	none (no result: CDK5 p35 inh, dFosB act-1, HIV Env fusion, Cneo AK release)
COc1cccc(NC(=O)Cn2nnc(C(=O)Nc3cc(Cl)ccc3OC)c2N)c1	dFosB act-1 38 | dFosB act-2 inactive
C[C@@H]1CCCCO[C@@H](CN(C)S(=O)(=O)c2ccc(F)cc2)[C@@H](C)CN([C@@H](C)CO)C(=O)c2cc(NC(=O)Nc3ccc(C(F)(F)F)cc3)ccc2O1	none (no result: CDK5 p35 inh, dFosB act-1)
c1ccc(CC2CCN(C3=Nc4cccc5cccc3c45)CC2)cc1	dFosB act-1 23 (no result: GSIS activator, HIV Env fusion, PAX8 reporter) | dFosB act-2 inactive
Cc1ccc(-c2ccc3c(c2)O[C@@H](CN(C)C(=O)C2CCCCC2)[C@@H](C)CN([C@@H](C)CO)S3(=O)=O)cc1	none (no result: CDK5 p35 inh, dFosB act-1, Cneo AK release, PAX8 reporter)
COc1ccc(/C=C2\SC(=O)N(CCC(=O)Nc3ccc(S(=O)(=O)Nc4nccs4)cc3)C2=O)cc1	dFosB act-1 86 (no result: Cneo AK release) | dFosB act-2 inactive
CNC[C@H]1Oc2c(NS(=O)(=O)c3ccc(F)cc3)cccc2C(=O)N([C@@H](C)CO)C[C@@H]1C	none (no result: CDK5 p35 inh, dFosB act-1)
COCCNC(=O)C[C@H]1C[C@@H]2c3cc(NS(=O)(=O)c4ccccc4)ccc3O[C@@H]2[C@@H](CO)O1	none (no result: CDK5 p35 inh, dFosB act-1)
Cc1ccc(C(=O)COC(=O)c2ccc3c(c2)C(=O)N(c2cccc4ncccc24)C3=O)cc1	dFosB act-1 49.4 (no result: Cneo AK release) | dFosB act-2 inactive
CCCC(=O)Nc1ccc2c(c1)C(=O)N(C)C[C@@H](OC)[C@@H](C)CN(Cc1cccc(F)c1)[C@@H](C)CO2	none (no result: CDK5 p35 inh, dFosB act-1, HIV Env fusion, PAX8 reporter)
Cc1ccc(C)c(Nc2nn3c(=O)c4ccc(C(=O)NCc5cccnc5)cc4nc3s2)c1	dFosB act-1 98.7 (no result: CDK5 p35 inh) | dFosB act-2 inactive
CC(=O)c1cccc(NC(=O)CC2S/C(=N/N=C/c3ccccc3)NC2=O)c1 (stereo not given)	dFosB act-1 49 (no result: Cneo AK release) | dFosB act-2 inactive
Cc1ccc(S(=O)(=O)N(C)C[C@@H]2OCc3ccccc3-c3c(n(C)c4ccccc34)C(=O)N([C@H](C)CO)C[C@H]2C)cc1	none (no result: CDK5 p35 inh, dFosB act-1, HIV Env fusion, PAX8 reporter)
CCCNC(=O)N(C)C[C@H]1Oc2cc(C#C[C@@H](C)O)ccc2S(=O)(=O)N([C@H](C)CO)C[C@@H]1C	none (no result: CDK5 p35 inh, dFosB act-1, PAX8 reporter)
COc1ccc2nc(NC(=O)c3cccc(-c4cc5ccccc5oc4=O)c3)sc2c1	dFosB act-1 43.9 (no result: Cneo AK release) | dFosB act-2 inactive
COc1ccccc1N1CCN(c2ccc(N3C(=O)CCC3=O)cc2[N+](=O)[O-])CC1	none
COC(=O)C[C@H]1CC[C@H]2[C@@H](COc3ccc(NC(=O)c4ccccc4F)cc3C(=O)N2C)O1	none (no result: CDK5 p35 inh, dFosB act-1, HIV Env fusion, Cneo AK release)
COc1ccc(Cl)cc1NC(=O)c1nnn(CC(=O)Nc2cc(C)cc(C)c2)c1N	dFosB act-1 103 | dFosB act-2 inactive
CCOC(=O)c1c(CSC(=N)N)n(-c2ccc(C)cc2)c2cc(Br)c(OC(C)=O)cc12	dFosB act-1 37, PAX8 reporter inconclusive (no result: GSIS activator) | dFosB act-2 inactive
COc1ccc(NC(=O)N[C@@H]2CC[C@H](CCNC(=O)c3ccccc3F)O[C@H]2CO)cc1	none (no result: CDK5 p35 inh, dFosB act-1)
O=C(NC1CCN(Cc2ccccc2)CC1)c1ccccc1	none
COc1ccc(/C=C/C(=O)NC(=S)Nc2ccccc2C(=O)NC2CCCCC2)cc1	dFosB act-1 44 (no result: HIV Env fusion, Cneo AK release, PAX8 reporter) | dFosB act-2 inactive
COC(=O)c1ccc(NC(=O)Cn2cnc3c(nnn3-c3cccc(OC)c3)c2=O)cc1	dFosB act-1 37 | dFosB act-2 inactive
COc1cc2[nH]c(=O)n(Cc3ccc(C(=O)N4CCC(N5CCCCC5)CC4)cc3)c(=O)c2cc1OC	dFosB act-1 34 (no result: GSIS activator, HIV Env fusion, PAX8 reporter) | dFosB act-2 inactive
O=C(Nc1ccc(OC(=O)c2ccccc2)c(-c2nc3ccccc3s2)c1)c1ccccc1	dFosB act-1 18 (no result: GSIS activator) | dFosB act-2 inactive
Cc1cccc(NC(=O)Nc2ccc3c(c2)C(=O)N(C)[C@H]2CC[C@@H](CC(=O)NCc4ccccc4Cl)O[C@@H]2CO3)c1	none (no result: CDK5 p35 inh, dFosB act-1)
COc1ccc(S(=O)(=O)Nc2ccc3c(c2)C(=O)N([C@H](C)CO)C[C@@H](C)[C@H](CN(C)S(=O)(=O)c2ccc(F)cc2)OCCCC[C@@H](C)O3)cc1	none (no result: CDK5 p35 inh, dFosB act-1)
COc1cccc(CNC(=O)CCCn2c(=S)[nH]c3cc4c(cc3c2=O)OCO4)c1	dFosB act-1 32 (no result: GSIS activator) | dFosB act-2 inactive
COc1ccc2sc(/C=C/c3ccccc3O)[n+](C)c2c1	dFosB act-1 65.1 (no result: Cneo AK release) | dFosB act-2 inactive
O=C(CN1C(=O)c2ccccc2C1=O)Nc1ccccc1	dFosB act-1 24.0 | dFosB act-2 inactive
Cc1cc(=O)oc2cc(OCC(=O)Nc3ccc(CN4CCOCC4)cc3)ccc12	none
COC(=O)C1C(=O)C=C(Nc2ccc(F)cc2)CC1c1ccc(OC)cc1 (stereo not given)	none
S=c1[nH]nc(-c2cc(-c3ccccc3)n[nH]2)n1/N=C/C=C/c1ccccc1	dFosB act-1 41 | dFosB act-2 inactive
C/C(=N\NC(=O)CSc1nc2ccccc2o1)c1cccc(O)c1	dFosB act-1 25 | dFosB act-2 inactive
C[C@@H]1CN([C@@H](C)CO)C(=O)c2cc(NC(=O)NC3CCCCC3)ccc2O[C@@H](C)CCCCO[C@@H]1CN(C)C	none (no result: CDK5 p35 inh, dFosB act-1)
O=C(COC(=O)c1cc(Br)ccc1O)NNC(=O)c1ccc(Cl)cc1	dFosB act-1 26 | dFosB act-2 inactive
CNC(=O)c1ccc(-c2ccc(F)cc2)s1	none (no result: HIV Env fusion, PAX8 reporter)
Cc1ccc(S(=O)(=O)N(C)C[C@@H]2OCCCC[C@H](C)Oc3ccc(NC(=O)C4CCCCC4)cc3C(=O)N([C@@H](C)CO)C[C@H]2C)cc1	none (no result: CDK5 p35 inh, dFosB act-1)
O=C(C[C@@H]1C[C@@H]2c3cc(NC(=O)Cc4ccncc4)ccc3O[C@@H]2[C@H](CO)O1)NCc1ccccc1	none (no result: CDK5 p35 inh, dFosB act-1)
NS(=O)(=O)c1ccc(CCNC(=O)c2cc(-c3ccccn3)nc3ccc(Br)cc23)cc1	dFosB act-1 32 (no result: Cneo AK release) | dFosB act-2 inactive
CC(C)NC(=O)c1c(O)c2ccccc2[nH]c1=O	none (no result: PAX8 reporter)
CCS(=O)(=O)NCC[C@@H]1CC[C@H](NS(=O)(=O)c2ccccc2C)[C@H](CO)O1	none (no result: CDK5 p35 inh, dFosB act-1)
C/C(=N\Nc1nc2ccccc2[nH]1)c1ccc2c(c1)OCO2	dFosB act-1 27 | dFosB act-2 inactive
COc1ccc2c(Cl)c(C(=O)N/N=C/c3ccncc3)sc2c1	dFosB act-1 52 | dFosB act-2 inactive
O=C(C[C@@H]1C[C@@H]2c3cc(NC(=O)Cc4ccncc4)ccc3O[C@@H]2[C@H](CO)O1)NCCc1ccccc1	none (no result: CDK5 p35 inh, dFosB act-1)
Cc1ccc(C(=O)N/C(=C\c2ccc(-c3cccc([N+](=O)[O-])c3)o2)C(=O)NCCCN(C)C)cc1	none (no result: GSIS activator)
O=C(N[C@@H]1CC[C@@H](CCn2cc(C3(O)CCCC3)nn2)O[C@@H]1CO)C1CCCC1	none (no result: CDK5 p35 inh, dFosB act-1)

Bioassay records from PubChem BioAssay.
